# Sampled rows, rich in hits. Any-hit rate of the full collection: about 2.5%.
# HTRA1 inhibitor – HTRA1 serine protease inhibitors, primary screen, biochemical, fluorescence polarization, HTS; Q92743; recombinant HTRA1, FP-rhodamine activity-based probe; inhibition, % at 5.96 µM; actives 0.5% (n = 340,000); in the data active = inhibition above about 36%
# TCR CD3 inh – inhibitors of human TCR-CD3 interaction, primary screen, biochemical, fluorescence, TAMRA-labeled TCR probe. T-cell receptor (TCR). inhibition, % at 9.4 µM. actives 0.37% (n = 360,000). AID 651800, 2012; in the data active = inhibition above about 19%;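 also: recombinant mutant TCR 2C K166C tagged with TAMRA read by polarization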
# ABHD4 inh – ABHD4 inhibitors, primary screen, biochemical, fluorescence polarization, mouse; purified mABHD4, FP-Rh probe fluorescence polarization; inhibition, % at 8.92 µM; actives 0.54% (n = 370,000); AID 720543, 2013;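 active = inhibition exceeding the mean over every tested compound plus 3 SD, cut at about 30% in these data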
#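 Assay system: wild-type mouse ABHD4 protein; compound: single nominal dose of 8.92 µM, 0.89% DMSO final; schedule: 45 min + 60 min at 25 °C; measured by: FP readout, ex 525 nm / em 598 nm; evaluation: % inhibition of FP-Rh probe binding versus controls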
# SIAE inh – human SIAE inhibitors, primary screen, biochemical, fluorescence polarization, FP-Rh probe, 1536-well HTS. SIAE FP-Rh probe binding. inhibition, % at 9.66 µM. actives 0.69% (n = 370,000). AID 1053197, 2014;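 active = inhibition above a cutoff: mean of compounds within the control limits plus 3 SD of those, cut at about 17% in these data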
# PRMT1 FP inh – PRMT1 methyltransferase inhibitors, primary screen, biochemical, fluorescence polarization; Protein arginine N-methyltransferase 1 (Homo sapiens), Q99873; recombinant PRMT1, activity-based probe fluorescence polarization; inhibition, % at 2.79 µM; actives 1.3% (n = 370,000);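 active = inhibition above about 21% made by adding two undisclosed values, limit read from the data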
# Target sequence (Q99873 whole entry, looked up): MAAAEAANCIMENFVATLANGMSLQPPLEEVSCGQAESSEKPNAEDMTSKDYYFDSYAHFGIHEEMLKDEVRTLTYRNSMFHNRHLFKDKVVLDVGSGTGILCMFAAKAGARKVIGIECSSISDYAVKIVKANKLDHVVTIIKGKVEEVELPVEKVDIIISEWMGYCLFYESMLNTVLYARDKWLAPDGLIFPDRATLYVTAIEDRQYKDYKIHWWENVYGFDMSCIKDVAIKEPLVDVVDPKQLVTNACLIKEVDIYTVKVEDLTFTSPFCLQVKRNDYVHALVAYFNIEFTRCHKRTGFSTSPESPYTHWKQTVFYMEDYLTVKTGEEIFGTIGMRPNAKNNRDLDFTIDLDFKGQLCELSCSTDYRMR
# PRMT1 inh conf – PRMT1 methyltransferase inhibitors, confirmation, biochemical, fluorescence polarization, triplicate; shares compounds with PRMT1 FP inh; recombinant His-PRMT1, activity-based probe fluorescence polarization; inhibition, % at 2.79 µM; actives 42% (n = 3,300); AID 687036, 2013;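 active = mean inhibition across replicates above the hit cutoff derived for the earlier primary screen, cut at about 22% in these data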
# ABHD4 confirm – ABHD4 inhibitors, retest, confirmation, biochemical, fluorescence polarization, mouse; purified mABHD4, FP-Rh probe fluorescence polarization; AID 720658, 2013; inhibition, % at 8.92 µM; actives 55% (n = 1,800); shares compounds with ABHD4 inh;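 active = mean inhibition across replicates above the hit cutoff set in the primary screen, cut at about 30% in these data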
# SIAE inh conf – human SIAE inhibitors, retest, confirmation, biochemical, fluorescence polarization, FP-Rh probe, triplicate | inhibition, % at 9.66 µM | SIAE FP-Rh activity-based probe | shares compounds with SIAE inh | actives 13% (n = 2,300);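 active = mean inhibition of the replicates above the hit cutoff set in the primary screen, cut at about 17% in these data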;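 also: inhibitors lower polarization as more probe stays unbound to SIAE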
# Hits are given with their value; n = inactive; x = no result given.
SMILES,HTRA1 inhibitor,TCR CD3 inh,ABHD4 inh,SIAE inh,PRMT1 FP inh,PRMT1 inh conf,SIAE inh conf,others
COc1ccc(S[C@]2(C(=O)N3CCN(C(C)=O)CC3)CC(=O)N(C(=O)c3ccccc3)[C@@H]2c2ccc(OC)cc2)cc1,x,x,n,18,83,82,n,
O=C(CC1SC(=O)N(c2ccccc2)C1=O)Nc1ccccc1 (centres undefined),n,n,n,26,81,93,n,
Cc1ccc([C@@H]2C3COCC=C3C(C#N)=C(N)C2(C#N)C#N)o1 (some centres undefined),n,n,n,18,28,n,n,
COc1ccc(S[C@]2(C(=O)N3CCCC3)CC(=O)N(C(=O)CCc3ccccc3)[C@@H]2c2ccc(OC)cc2)cc1,x,x,n,n,n,x,x,
CCCCCCCCSC1=CC(=O)C(OC)=C(OC)C1=O,n,n,39,21,39,88,n,ABHD4 confirm=52
CNC(=O)c1ccc(-c2sc3nc(N4CCOCC4)c4c(c3c2N)CCCC4)o1,n,n,32,22,n,x,n,ABHD4 confirm=n
C/C=C\C=C/C(=O)Nc1cccc(C2=NOC3(C2)C[C@@H](C(N)=O)N(C(=O)COc2ccc(Cl)cc2)C3)c1 (some centres undefined),n,n,n,n,n,x,x,
O=C1C2C3C=CC(C3=C3CCCCC3)C2C(=O)N1c1ccccc1 (centres undefined),n,n,n,19,43,n,n,
COc1ccc2c(c1OC)C(=O)N1c3ccccc3N=C(c3ccc([N+](=O)[O-])cc3)CC21 (centres undefined),n,n,n,21,32,n,n,
CCCCNc1ccc2c3c(cccc13)C(=O)N(CCCC)C2=O,n,n,52,19,155,133,18,ABHD4 confirm=68
Cc1cccc(C=Nc2ccc3c4c(cccc24)CC3)c1O,n,n,34,21,36,n,n,ABHD4 confirm=n
O=S(=O)(/N=S1\CC=CCN1S(=O)(=O)c1ccccc1)c1ccccc1 (centres undefined),n,n,n,20,41,78,n,
Cc1cc(C)n2c(Nc3ccc4c(c3)OCCO4)c(-c3ccc(C)o3)nc2n1,n,n,n,17,31,n,n,
CC/C(Cc1ccccc1)=N\NC(=O)c1cc([N+](=O)[O-])cc([N+](=O)[O-])c1,n,n,n,n,n,x,x,
CCCN1C(=O)c2cccc3c(N4CCCCC4)ccc(c23)C1=O,n,n,n,20,84,51,n,
Cc1ccc(/C=C2\C(=O)NC(=O)N2C)o1,n,n,n,19,36,37,n,
COC(=O)[C@]12CCCCC=C1N(Cc1ccc(OC)cc1)C(=O)[C@@H]2CC(=O)NCC1CCCCC1,x,x,n,n,n,x,x,
COc1ccccc1C(=O)NC1CCCCN(Cc2ccc(OC(F)(F)F)cc2)C1=O (centres undefined),x,x,n,n,n,x,x,
O=C1CCC[C@H]2CC3(CC[C@]24CCCN14)OCCO3,x,x,n,n,n,x,x,
COc1ccc(C(=O)C(=NN)c2ccccc2)cc1,n,n,n,n,n,x,x,
Cc1ccnc(Nc2nc(-c3ccc(O)cc3)cs2)c1,n,n,n,n,n,x,x,
COc1ccc2ccccc2c1C=NNC(=O)c1cc(-c2ccc(C)cc2)n[nH]1,x,x,n,n,n,x,x,
Cc1ccc(N(C(=O)c2ccc(S(=O)(=O)N3CCCC3)cc2)C2C=CS(=O)(=O)C2)cc1 (centres undefined),n,n,n,n,n,x,x,

# Source: PubChem
